Measured values as given in article PMC4278532 (Environmental Toxicology and Chemistry / Setac, 2014).

What was measured:
[1] = biological target: T1, human aryl hydrocarbon receptor (AhR) (Homo sapiens, UniProt P35869); experiment: Yeast bioassay; type: cell-based; details: for concentration at which the bioassay response showed signs of saturation: Figure 3
How it was run: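 Engineered S. cerevisiae YCM3 (W303a-derived) carries chromosomal full-length human AhR/ARNT under the galactose promoter and a 5×XRE-LacZ plasmid. Kept in glucose medium, diluted to A600 0.04 in 2% galactose medium, exposed 18 h at 30 °C (1% DMSO vehicle). ONPG assay pH 7.0, ~5 min, 37 °C, Na2CO3 stop. A405 normalized to A600, % of 1 µM β-naphthoflavone. Two-parameter fit; n = 4, ≥3 experiments.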

[2] = tested on: AhR; details: cited from earlier work
[3] = tested on: YCM3 yeast cells; experiment: Toxicity to the yeast cells; type: cell-based, Saccharomyces cerevisiae; details: for concentrations toxic to the yeast cells: 18 h, precluded data collection; for toxicity to the yeast cells: compared with 2-MP, 3-MP, 4-MP, tested up to 100 µM
[4] = biological target: T1, human aryl hydrocarbon receptor (AhR); details: cited from earlier work

T1 sequence (P35869 11-848): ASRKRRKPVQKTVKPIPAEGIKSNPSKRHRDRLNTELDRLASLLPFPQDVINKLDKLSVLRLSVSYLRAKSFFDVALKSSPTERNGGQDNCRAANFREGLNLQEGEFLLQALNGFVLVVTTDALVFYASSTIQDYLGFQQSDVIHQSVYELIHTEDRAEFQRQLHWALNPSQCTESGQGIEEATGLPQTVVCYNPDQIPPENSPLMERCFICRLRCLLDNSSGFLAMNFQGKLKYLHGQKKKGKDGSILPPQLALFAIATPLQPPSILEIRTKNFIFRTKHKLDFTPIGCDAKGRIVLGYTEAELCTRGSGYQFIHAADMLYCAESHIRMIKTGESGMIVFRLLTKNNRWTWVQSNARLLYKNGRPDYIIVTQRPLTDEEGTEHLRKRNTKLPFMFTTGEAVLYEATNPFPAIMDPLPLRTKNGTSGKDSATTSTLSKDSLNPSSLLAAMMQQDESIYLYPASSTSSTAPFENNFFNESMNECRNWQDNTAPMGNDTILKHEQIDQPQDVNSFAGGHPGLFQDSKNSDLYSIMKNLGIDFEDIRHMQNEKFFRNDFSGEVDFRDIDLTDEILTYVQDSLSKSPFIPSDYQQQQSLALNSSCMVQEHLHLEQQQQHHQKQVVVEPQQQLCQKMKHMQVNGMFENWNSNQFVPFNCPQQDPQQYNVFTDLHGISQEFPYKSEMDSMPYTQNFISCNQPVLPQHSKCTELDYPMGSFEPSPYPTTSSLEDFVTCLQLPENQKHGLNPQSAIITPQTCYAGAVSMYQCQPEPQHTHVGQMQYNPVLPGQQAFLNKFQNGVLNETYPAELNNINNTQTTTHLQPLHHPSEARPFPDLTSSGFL
T1 sequence (P27540 whole entry partner): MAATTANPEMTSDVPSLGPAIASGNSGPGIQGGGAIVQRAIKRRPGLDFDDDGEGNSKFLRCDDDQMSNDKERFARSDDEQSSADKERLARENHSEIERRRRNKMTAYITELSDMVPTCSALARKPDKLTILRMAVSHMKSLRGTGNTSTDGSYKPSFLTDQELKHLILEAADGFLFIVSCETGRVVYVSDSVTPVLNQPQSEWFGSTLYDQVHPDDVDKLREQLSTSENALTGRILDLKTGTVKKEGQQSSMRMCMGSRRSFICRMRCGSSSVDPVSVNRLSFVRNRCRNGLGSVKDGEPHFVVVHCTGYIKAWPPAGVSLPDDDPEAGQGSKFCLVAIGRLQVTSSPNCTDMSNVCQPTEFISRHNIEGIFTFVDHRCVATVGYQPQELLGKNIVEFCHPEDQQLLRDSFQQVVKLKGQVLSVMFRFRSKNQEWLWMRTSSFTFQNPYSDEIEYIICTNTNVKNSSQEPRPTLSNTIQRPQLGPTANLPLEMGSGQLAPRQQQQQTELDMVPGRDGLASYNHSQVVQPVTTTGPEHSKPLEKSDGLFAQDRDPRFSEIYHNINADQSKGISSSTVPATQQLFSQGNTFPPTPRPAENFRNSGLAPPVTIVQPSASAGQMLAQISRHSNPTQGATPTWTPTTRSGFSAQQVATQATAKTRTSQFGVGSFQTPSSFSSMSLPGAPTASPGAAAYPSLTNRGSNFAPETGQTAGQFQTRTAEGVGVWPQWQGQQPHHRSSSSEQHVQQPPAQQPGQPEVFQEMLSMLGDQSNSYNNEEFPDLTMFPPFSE

Cc1cccc2c1ccc1ccccc12 [1-MP, 1-methylphenanthrene]
concentration at which the bioassay response showed signs of saturation [1]: 30 µM
AhR activation in a rat liver system [2]: stronger than 9-MP

Cc1ccc2c(ccc3ccccc32)c1 [2-MP, 2-methylphenanthrene]
concentrations toxic to the yeast cells [3]: above 50 µM
AhR activation in a rat liver system [2]: stronger than 9-MP

Cc1ccc2ccc3ccc(C)cc3c2c1 [3,6-DMP, 3,6-dimethylphenanthrene]
signal in the bioassay relative to that produced by phenanthrene and the monomethylated derivatives [1]: approximately 50%

Cc1ccc2ccc3ccccc3c2c1 [3-MP, 3-methylphenanthrene]
concentrations toxic to the yeast cells [3]: above 50 µM
AhR activation in a rat liver system [2]: stronger than 9-MP

Cc1cccc2ccc3ccccc3c12 [4-MP, 4-methylphenanthrene]
concentrations toxic to the yeast cells [3]: above 50 µM

Cc1cc2ccccc2c2ccccc12 [9-MP, 9-methylphenanthrene]
concentration at which the bioassay response showed signs of saturation [1]: 100 µM
toxicity to the yeast cells [3]: less toxic to the yeast cells

c1ccc2c(c1)ccc1ccccc12 [Phenanthrene, phenanthrene, reference compound]
concentration at which the bioassay response showed signs of saturation [1]: 100 µM
toxicity to the yeast cells [3]: less toxic to the yeast cells

c1ccc2c(c1)cc1ccc3cccc4ccc2c1c34 [benzo[a]pyrene]
activity in this yeast bioassay [4]: very potent activator

O=c1cc(-c2ccccc2)oc2ccc3ccccc3c12 [β-NF, β-naphthoflavone]
AhR agonism ([4]; positive control): strong agonist
